Data: ChEMBL document CHEMBL2202989, “New adamantane phenylalkylamines with σ-receptor binding affinity and anticancer activity, associated with putative antagonism of neuropathic pain” (J Med Chem, 2012)
The source made the active and inactive calls. The rule behind the calls is not given here.

Tests used:
BXPC-3 [1] = assay: Growth inhibition of human BxPC3 cells after 48 hrs by SRB assay; type: functional; conditions: BXPC-3, 48 h
Outline: (§1)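 Cells grown in RPMI 1640 with 5% heat-inactivated FCS, 2 mM L-glutamine and antibiotics, 37 °C, 5% CO2. Seeded at 3500–30000 cells/well and left 24 h before dosing. DMSO solutions added at 10-fold dilutions from 100 to 0.01 μM for 48 h. Cells TCA-fixed and SRB-stained, absorbance read at 540 nm; GI50 derived against the time-zero plate.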

PC-3 [2] = assay: Induction of apoptosis in human PC3 cells assessed as late apoptosis at 0.5 uM using annexin V/7-AAD by FACS analysis (reference value: 3 %); type: functional
PC-3 [3] = assay: Cell cycle arrest in human PC3 cells assessed as accumulation at >G2/M phase at 0.5 uM after 24 hrs using propidium iodide staining by FACS analysis (reference value: 6 %); type: functional
IGROV-1 [4] = assay: Induction of apoptosis in human IGROV1 cells assessed as early apoptosis at 5 uM using annexin V/7-AAD by FACS analysis (reference value: 9 %); type: functional
Mus musculus [5] = assay: Toxicity in SCID mouse assessed as mortality at 40 to 55 mg/kg, ip for 2 to 3 weeks; type: organism-based; set-up: route intraperitoneal; conditions: in vivo
Outline: (§2)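 CD-1 (male and female) and SCID mice dosed ip at 40−55 mg/kg in 5% Tween 80 for chronic 2−3 week regimens. Deaths and body weight loss compared with vehicle (Tween 80 or Cremophor) and reference-drug groups. Weight loss, neurological, behavioral and dietary changes recorded as toxicity signs.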

IGROV-1 [6] = assay: Cell cycle arrest in human IGROV1 cells assessed as accumulation at >G2/M phase at 5 uM after 24 hrs using propidium iodide staining by FACS analysis (reference value: 21 %); type: functional
Outline: (§3)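 Cells were plated 24 h before treatment and exposed for 24 h at final 0.5, 5, 15 and 50 μM in 0.5% DMSO, against vehicle-treated controls. Cells were then trypsinised and fixed in cold ethanol for 3 h at 4 °C. They were stained in a mix of RNase (200 μg/mL) and PI (1 mg/mL) for 45 min at room temperature in the dark. Flow cytometry used 488 nm excitation and 10 000 gated cells. Phase percentages were assigned from DNA content.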

Mus musculus [7] = assay: Analgesic activity in CD1 mouse neuropathic pain model assessed as reduction in paw licking time at 50 mg/kg, po administered 1 hr prior to formalin challenge in presence of paclitaxel; type: functional, organism-based; set-up: dose 50 mg/kg
Outline: (§4)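 CD1 male mice (34−40 g), free access to food and water, were given paclitaxel 6 mg/kg ip once in saline on day 0. On day 14 the test compound was given orally 1 h before formalin was injected into the hind paw. Time spent licking and biting the injected paw and leg was recorded at 0−5 and 35−40 min after formalin.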

IGROV-1 [8] = assay: Cell cycle arrest in human IGROV1 cells assessed as accumulation at G1 phase at 15 uM after 24 hrs using propidium iodide staining by FACS analysis (reference value: 27 %); type: functional; outline: as §3
BXPC-3 [9] = assay: Induction of apoptosis in human BxPC3 cells assessed as cleaved caspase3 containing cells at 5 uM by antibody-based FACS analysis (reference value: 8.2 %); type: functional
MCF7 = assay: Growth inhibition of human MCF7 cells after 48 hrs by SRB assay; type: functional; conditions: MCF7, 48 h; outline: as §1
BXPC-3 [10] = assay: Induction of apoptosis in human BxPC3 cells assessed as late apoptosis at 5 uM using annexin V/7-AAD by FACS analysis (reference value: 9 %); type: functional
Mus musculus [11] = assay: Toxicity in SCID mouse assessed as body weight loss at 40 to 55 mg/kg, ip for 2 to 3 weeks; type: organism-based; set-up: route intraperitoneal; conditions: in vivo; outline: as §2
PC-3 [12] = assay: Induction of apoptosis in human PC3 cells assessed as early apoptosis at 50 uM using annexin V/7-AAD by FACS analysis (reference value: 5 %); type: functional
Outline: (§5)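 Cells plated 24 h before treatment, then exposed 24 h to 0.5, 5, 15 or 50 μM compound (final DMSO 0.5%); vehicle controls included. Cells scraped and stained with annexin V-FITC and 7-AAD for 15 min on ice in the dark. Flow cytometry with 488 nm excitation, 10,000 gated cells. Early apoptosis was annexin V+/7-AAD−, late was annexin V+/7-AAD+.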

PC-3 [13] = assay: Growth inhibition of human PC3 cells after 48 hrs by SRB assay; type: functional; conditions: PC-3, 48 h; outline: as §1
PC-3 [14] = assay: Induction of apoptosis in human PC3 cells assessed as late apoptosis at 5 uM using annexin V/7-AAD by FACS analysis (reference value: 3 %); type: functional
HCT-15 = assay: Growth inhibition of human HCT15 cells after 48 hrs by SRB assay; type: functional; conditions: HCT-15, 48 h; outline: as §1
OVCAR-5 = assay: Growth inhibition of human OVCAR5 cells after 48 hrs by SRB assay; type: functional; conditions: OVCAR-5, 48 h; outline: as §1
Mus musculus [15] = assay: Analgesic activity in CD1 mouse neuropathic pain model assessed as reduction in paw licking time at 100 mg/kg, po administered 1 hr prior to formalin challenge in presence of paclitaxel; type: functional, organism-based; set-up: dose 100 mg/kg; outline: as §4
BXPC-3 [16] = assay: Induction of apoptosis in human BxPC3 cells assessed as healthy cells at 5 uM using annexin V/7-AAD by FACS analysis (reference value: 79 %); type: functional
IGROV-1 [17] = assay: Cell cycle arrest in human IGROV1 cells assessed as accumulation at G2 phase at 0.5 uM after 24 hrs using propidium iodide staining by FACS analysis (reference value: 19 %); type: functional; outline: as §3
BXPC-3 [18] = assay: Induction of apoptosis in human BxPC3 cells assessed as early apoptosis at 15 uM using annexin V/7-AAD by FACS analysis (reference value: 9 %); type: functional
BXPC-3 [19] = assay: Induction of apoptosis in human BxPC3 cells assessed as healthy cells at 50 uM using annexin V/7-AAD by FACS analysis (reference value: 79 %); type: functional
PC-3 [20] = assay: Cell cycle arrest in human PC3 cells assessed as accumulation at sub G1 phase at 0.5 uM after 24 hrs using propidium iodide staining by FACS analysis (reference value: 4 %); type: functional
BXPC-3 [21] = assay: Induction of apoptosis in human BxPC3 cells assessed as total apoptotic death at 50 uM using annexin V/7-AAD by FACS analysis (reference value: 18 %); type: functional; outline: as §5
BXPC-3 [22] = assay: Cell cycle arrest in human BxPC3 cells assessed as accumulation at G1 phase at 0.5 uM after 24 hrs using propidium iodide staining by FACS analysis (reference value: 41 %); type: functional; outline: as §3
PC-3 [23] = assay: Induction of apoptosis in human PC3 cells assessed as cleaved caspase3 containing cells at 50 uM by antibody-based FACS analysis (reference value: 3.2%); type: functional
IGROV-1 [24] = assay: Induction of apoptosis in human IGROV1 cells assessed as cleaved caspase3 containing cells at 15 uM by antibody-based FACS analysis (reference value: 3.9 %); type: functional
BXPC-3 [25] = assay: Induction of apoptosis in human BxPC3 cells assessed as healthy cells at 0.5 uM using annexin V/7-AAD by FACS analysis (reference value: 79 %); type: functional
[26] = read-out: LC50 (the source's name)

Work on `CN1CCN(CCCc2ccc(C(c3ccccc3)C34CC5CC(CC(C5)C3)C4)cc2)CC1` (stereo not drawn) yielded a GI50 (BXPC-3 [1]) of 3.41 µM, an LC50 (BXPC-3 [1]) of 0.0088 µM and a TGI (BXPC-3 [1]) of 6.1 µM. It also gave an Activity (PC-3 [2]) of 1%, an Activity (PC-3 [3]) of 7% and an Activity (IGROV-1 [4]) of 10%. The Activity (Mus musculus [5]) was “Non-toxic”, the Activity (IGROV-1 [6]) was 20% and the Activity (Mus musculus [7]) was “Active”. For the same molecule, the Activity (IGROV-1 [8]) was 23%, the Activity (BXPC-3 [9]) was 4% and the GI50 (MCF7) was 3.2 µM. For the same molecule, the TGI (MCF7) was 6.1 µM, the CC50 (MCF7; [26]) was 0.009 µM and the Activity (BXPC-3 [10]) was 10%. The Activity (Mus musculus [11]) was “Non-toxic”, the Activity (PC-3 [12]) was 15% and the GI50 (PC-3 [13]) was 3.43 µM. The TGI (PC-3 [13]) was 6.72 µM, the CC50 (PC-3 [13]; [26]) was 0.01 µM and the Activity (PC-3 [14]) was 2%. For the same molecule, the GI50 (HCT-15) was 3.5 µM, the TGI (HCT-15) was 6.35 µM and the CC50 (HCT-15; [26]) was 0.0092 µM. For the same molecule, the GI50 (OVCAR-5) was 3.6 µM, the TGI (OVCAR-5) was 6.9 µM and the CC50 (OVCAR-5; [26]) was 0.0102 µM. The Activity (Mus musculus [15]) was “Active”, the Activity (BXPC-3 [16]) was 77% and the Activity (IGROV-1 [17]) was 23%. The Activity (BXPC-3 [18]) was 19%, the Activity (BXPC-3 [19]) was 12% and the Activity (PC-3 [20]) was 4%. The Activity (BXPC-3 [21]) was 46%, the Activity (BXPC-3 [22]) was 41% and the Activity (PC-3 [23]) was 4%. For the same molecule, the Activity (IGROV-1 [24]) was 61.4% and the Activity (BXPC-3 [25]) was 82%.
